These results are taken from ChEMBL document CHEMBL1128719, “The synthesis, structure-activity, and structure-side effect relationships of a series of 8-alkoxy- and 5-amino-8-alkoxyquinolone antibacterial agents” (J Med Chem, 1995).

Data set [1] relates to Staphylococcus aureus. As to the kind of experiment: In vitro antibacterial activity was tested for Staphylococcus aureus H228. Type of data set: functional. The procedure, abridged: (§1)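 Microtitration (microdilution) MIC determination in μg/mL against a panel of Gram-positive, Gram-negative and anaerobic organisms. Values come from duplicate or triplicate experiments and are stated accurate to ±50%.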

The subject of data set [2] is Pseudomonas aeruginosa. As to the kind of experiment: In vitro antibacterial activity was tested for Pseudomonas aeruginosa UI-18. Type of data set: functional. The procedure, abridged:
as §1

Data set [3] deals with Providencia rettgeri. The data set is described as follows: In vitro antibacterial activity was tested for Providencia rettgeri H1771. The data set is classed as functional. The procedure, abridged:
as §1

The test system of data set [4] is Streptococcus pyogenes. As to the kind of experiment: In vitro antibacterial activity was tested for Streptococcus pyogenes C203. Type of data set: functional. An outline of the steps: as §1
For data set [5], the system named is Staphylococcus aureus. As to the kind of experiment: In vitro antibacterial activity was tested for Staphylococcus aureus UC-76. Type of data set: functional. The procedure, abridged: as §1
Data set [6] deals with Clostridioides difficile. The data set is described as follows: In vitro antibacterial activity was tested for Clostridium diff CD1-1. Type of data set: functional.
The subject of data set [7] is Bacteroides fragilis. As to the kind of experiment: In vitro antibacterial activity against Bacteroides fragilis BFA. The data set is classed as functional. The procedure, abridged: as §1
The test system of data set [8] is Clostridium perfringens. As to the kind of experiment: In vitro antibacterial activity against Clostridium perfringens CP 3-1. Type of data set: functional.
In data set [9] the test system is Enterobacter cloacae. The data set is described as follows: In vitro antibacterial activity was tested for Enterobacter cloacae HA2646. The data set is classed as functional.
Data set [10] relates to Escherichia coli. As to the kind of experiment: In vitro antibacterial activity was tested for Escherichia coli Vogel. The data set is classed as functional. An outline of the steps:
as §1

In data set [11] the test system is Cutibacterium acnes. The data set is described as follows: In vitro antibacterial activity was tested for Propion acnes PA5-1. Type of data set: functional. The procedure, abridged:
as §1

Data set [12] concerns Klebsiella pneumoniae. As to the kind of experiment: In vitro antibacterial activity was tested for Klebsiella pneumoniae MGH-2. Type of data set: functional. The procedure, abridged: as §1
For data set [13], the system named is V79. As to the kind of experiment: Clonogenic cytotoxicity against Chinese hamster V-79 cells. The data set is classed as functional, cell-based. Conditions: Cricetulus griseus.
Data set [14] has as its system Escherichia coli. As to the kind of experiment: In vitro antibacterial activity was tested for Escherichia coli H560. The data set is classed as functional. The procedure, abridged:
as §1

The test system of data set [15] is Enterococcus faecalis. As to the kind of experiment: In vitro antibacterial activity was tested for Streptococcus faecalis MGH-2. The data set is classed as functional. An outline of the steps: as §1
For data set [16], the system named is Streptococcus pneumoniae. The data set is described as follows: In vitro antibacterial activity was tested for Streptococcus pneumoniae SV-1. Type of data set: functional. An outline of the steps: as §1
The test system of data set [17] is Peptoniphilus asaccharolyticus. As to the kind of experiment: In vitro antibacterial activity was tested for Pepto asac PA 3-1. Type of data set: functional. The procedure, abridged:
as §1

For data set [18], the species on record is Mus musculus. The data set is described as follows: Phototoxic skin reaction in depilated female CD-1 mice. Type of data set: functional. The procedure, abridged:
(§2)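 Female CD-1 mice, depilated, given a single oral or subcutaneous dose. UVA (320–400 nm) exposure for 3 h, starting 1 h post-dose. Initial doses were 30, 100 and 300 mg/kg. PTD50 (dose giving phototoxic skin reaction in 50% of mice) derived by probit method. First day of positive reaction and no-effect dose taken from raw data.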

For data set [19], the species on record is Mus musculus. As to the kind of experiment: Phototoxic skin reaction in depilated female CD-1 mice. The data set is classed as toxicity, organism-based. Conditions: in vivo. An outline of the steps:
as §2

Each structure is given as a SMILES string. ≈ marks a conversion by molar mass, not a printed value. Some results are limits rather than exact numbers.

Consider `COc1c(N2CCCC(CN)C2)c(F)c(N)c2c(=O)c(C(=O)O)cn(C3CC3)c12` (stereo not given), for which the MIC in [1] stood at 0.05 µg/mL (≈ 0.124 µM); in data set [2], 3.1 µg/mL (≈ 7.66 µM); in data set [3], 0.8 µg/mL (≈ 1.98 µM); in data set [4], 0.025 µg/mL (≈ 0.0618 µM); in data set [5], 0.006 µg/mL (≈ 0.0148 µM); in [6] it was 1.6 µg/mL (≈ 3.96 µM). Moreover, the MIC in data set [7] came out at 3.1 µg/mL (≈ 7.66 µM); in [8], 0.2 µg/mL (≈ 0.495 µM); in data set [9], 0.2 µg/mL (≈ 0.495 µM); in data set [10] it was 0.1 µg/mL (≈ 0.247 µM); in [11], 1.6 µg/mL (≈ 3.96 µM); in [12], 0.4 µg/mL (≈ 0.989 µM). For the same molecule, the MIC in [14] was 0.1 µg/mL (≈ 0.247 µM); in data set [15], 0.025 µg/mL (≈ 0.0618 µM); in data set [16], 0.025 µg/mL (≈ 0.0618 µM); in data set [17], 0.8 µg/mL (≈ 1.98 µM). Besides, in data set [13], 140 µg/mL (≈ 346 µM) corresponded to half-maximal inhibition (IC50).
`COc1c(N2CCC(C)(CN)C2)c(F)c(N)c2c(=O)c(C(=O)O)cn(C3CC3)c12` (stereo not given): the MIC in [1] is 0.025 µg/mL (≈ 0.0618 µM); in data set [2] it was 3.1 µg/mL (≈ 7.66 µM); in [3] it was 0.8 µg/mL (≈ 1.98 µM); in data set [4], 0.025 µg/mL (≈ 0.0618 µM); in [5], 0.006 µg/mL (≈ 0.0148 µM); in [6] it was 1.6 µg/mL (≈ 3.96 µM). Further, the MIC in [7] is 1.6 µg/mL (≈ 3.96 µM); in data set [8], 0.8 µg/mL (≈ 1.98 µM); in [9], 0.1 µg/mL (≈ 0.247 µM); in data set [10], 0.1 µg/mL (≈ 0.247 µM); in [11] it was 1.6 µg/mL (≈ 3.96 µM); in [12] it was 0.2 µg/mL (≈ 0.495 µM). The MIC in [14] was 0.05 µg/mL (≈ 0.124 µM); in [15] it was 0.05 µg/mL (≈ 0.124 µM); in data set [16], 0.013 µg/mL (≈ 0.0321 µM); in data set [17] it was 0.8 µg/mL (≈ 1.98 µM). The IC50 in data set [13] was determined as 140 µg/mL (≈ 346 µM).
Regarding `CCOc1c(N2CCC(N)C2)c(F)cc2c(=O)c(C(=O)O)cn(C3CC3)c12` (stereo not given), the MIC in [1] is 0.05 µg/mL (≈ 0.133 µM); in data set [2], 3.1 µg/mL (≈ 8.26 µM); in data set [3] it was 0.4 µg/mL (≈ 1.07 µM); in data set [4] it was 0.2 µg/mL (≈ 0.533 µM); in data set [5], 0.013 µg/mL (≈ 0.0346 µM); in data set [6] it was 3.1 µg/mL (≈ 8.26 µM). In addition, the MIC was determined as 1.6 µg/mL (≈ 4.26 µM) in data set [7]; 0.8 µg/mL (≈ 2.13 µM) in data set [8]; 0.1 µg/mL (≈ 0.266 µM) in data set [9]; 0.05 µg/mL (≈ 0.133 µM) in data set [10]; 3.1 µg/mL (≈ 8.26 µM) in [11]; 0.2 µg/mL (≈ 0.533 µM) in data set [12]. For the same molecule, the MIC in [14] stood at 0.05 µg/mL (≈ 0.133 µM); in data set [15], 0.1 µg/mL (≈ 0.266 µM); in data set [16] it was 0.1 µg/mL (≈ 0.266 µM); in data set [17], 0.8 µg/mL (≈ 2.13 µM). In data set [13], the IC50 came out at 210 µg/mL (≈ 559 µM).
With `COc1c(N2CCC(C)(CN)C2)c(F)cc2c(=O)c(C(=O)O)cn(C3CC3)c12` (stereo not given), the MIC in [1] came out at 0.025 µg/mL (≈ 0.0642 µM); in data set [2], 1.6 µg/mL (≈ 4.11 µM); in data set [3] it was 0.4 µg/mL (≈ 1.03 µM); in [4], 0.013 µg/mL (≈ 0.0334 µM); in [5], 0.006 µg/mL (≈ 0.0154 µM); in data set [6], 0.8 µg/mL (≈ 2.05 µM). Also, the MIC worked out at 0.4 µg/mL (≈ 1.03 µM) in data set [7]; 0.2 µg/mL (≈ 0.514 µM) in data set [8]; 0.1 µg/mL (≈ 0.257 µM) in data set [9]; 0.1 µg/mL (≈ 0.257 µM) in [10]; 0.4 µg/mL (≈ 1.03 µM) in [11]; 0.2 µg/mL (≈ 0.514 µM) in data set [12]. Further, the MIC in data set [14] amounted to 0.05 µg/mL (≈ 0.128 µM); in data set [15], 0.025 µg/mL (≈ 0.0642 µM); in data set [16] it was 0.013 µg/mL (≈ 0.0334 µM); in [17] it was 0.8 µg/mL (≈ 2.05 µM). Also, in data set [18], the No effect dose is listed as 100 mg. For the same molecule, the PTD50 in data set [19] is listed as > 100 mg.
For `CC1(CN)CCN(c2nc3c(cc2F)c(=O)c(C(=O)O)cn3C2CC2)C1` (stereo not given), the MIC was determined as 25 µg/mL (≈ 69.4 µM) in [6]; 6.3 µg/mL (≈ 17.5 µM) in data set [7]; 0.2 µg/mL (≈ 0.555 µM) in data set [8]; 1.6 µg/mL (≈ 4.44 µM) in [11]; 1.6 µg/mL (≈ 4.44 µM) in data set [17]. This molecule also gave a No effect dose in [18] of 300 mg. For the same molecule, the PTD50 in data set [19] is > 300 mg.
As for `NC1CCCN(c2c(F)cc3c(=O)c(C(=O)O)cn(C4CC4)c3c2F)C1` (stereo not given), the MIC in data set [6] was 1.6 µg/mL (≈ 4.4 µM); in data set [7], 1.6 µg/mL (≈ 4.4 µM); in data set [8], 0.2 µg/mL (≈ 0.55 µM); in data set [11], 0.4 µg/mL (≈ 1.1 µM); in data set [17], 1.6 µg/mL (≈ 4.4 µM). In addition, in data set [18], the No effect dose is 30 mg. Further, the PTD50 in [19] stood at 55 mg.
`CC1(CN)CCN(c2c(F)c(N)c3c(=O)c(C(=O)O)cn(C4CC4)c3c2F)C1` (stereo not given): the MIC in [6] turned out to be 1.6 µg/mL (≈ 4.08 µM); in data set [7], 0.8 µg/mL (≈ 2.04 µM); in [8] it was 0.025 µg/mL (≈ 0.0637 µM); in [11] it was 0.4 µg/mL (≈ 1.02 µM); in data set [17], 0.2 µg/mL (≈ 0.51 µM). Also, in data set [18], the No effect dose came out at 30 mg. In addition, the PTD50 in [19] is on record as > 30 mg.
